HCV core dimer: HCV core protein dimerization inhibition | TR-FRET GST/Flag-core106 dimerization, 1536-well | inhibition, % at 5 µM | 0.33% of 300,000 active;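 active = inhibition above the mean of all tested compounds plus 3 SD, set per screening campaign, cut at about 45% in these data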
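assay system = GST-tagged and Flag-tagged HCV core protein residues 1-106 | controls = unlabelled core106 and no-GST-core106 wells | incubation = compound-protein-antibody incubation 4 h at 22.5 °C | probe or stimulus = Eu donor and XL665 acceptor anti-tag antibodies | read-out = % inhibition based on acceptor/donor emission ratio | signal = TR-FRET 671 and 617 nm emission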
IMP-1 inh: inhibitors of Pseudomonas aeruginosa IMP-1 metallo-beta-lactamase. inhibition, % at 5.6 µM. 0.45% of 290,000 active. purified IMP-1, nitrocefin hydrolysis, epi-absorbance fluorescence;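 active = inhibition above the mean plus 3 SD of all compounds in the same screening run, cut at about 4.5% in these data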;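 also: 0% = IMP-1 with DMSO and 100% = DMSO wells lacking enzyme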
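Material – recombinant IMP-1 enzyme, purified · Amount – IMP-1 0.2 nM before substrate addition · Medium – HEPES buffer pH 7.1 with ZnSO4 and Brij 35 · Timing – 25 °C, 15 min preincubation, 25 min reaction · Measured by – plate fluorescence quenching by hydrolysis product, ex 480/em 530 nm · Read-out – percent enzyme inhibition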
NadD block: NadD (S. aureus) enzyme inhibition. purified NadD enzyme, colorimetric absorbance read-out. inhibition, % at 20 µM. 0.78% of 360,000 active. AID 602399; in the data active = inhibition above about 26%
VIM-2 inh: inhibitors of Pseudomonas aeruginosa VIM-2 metallo-beta-lactamase. purified VIM-2, nitrocefin hydrolysis, epi-absorbance fluorescence. inhibition, % at 5.6 µM. 0.89% of 290,000 active. AID 1527;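 active = inhibition above the mean of all tested compounds plus 3 SD, cutoff set per screening run, cut at about 7.5% in these data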;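 also: red hydrolysis product quenches plate fluorescence so inhibitors raise well fluorescence; 0% = enzyme with DMSO and 100% = DMSO without enzyme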
* hit, by the source's call; nt = no result shown. Compounds with a hit are over-represented: about 1.9% of the library has one in this group of screens.

SMILES	HCV core dimer	IMP-1 inh	NadD block	VIM-2 inh
Cc1ncc([N+](=O)[O-])n1CCOC(=O)Nc1ccc([N+](=O)[O-])cc1	3	0	-1	-2
Oc1ccc(/C=N/Nc2cc(N3CCCC3)nc(N3CCCC3)n2)cc1O	21	-2	36*	-1
O=C(CC1N=C2c3ccccc3N=C(SCc3ccc(F)cc3)N2C1=O)NCc1ccco1 (stereo not drawn)	0	-2	13	0
CCCCn1c(=O)[nH]c(=O)c2c1nc(-c1ccccn1)n2CC	-3	-1	1	-1
COc1ccccc1/C=C1\S/C(=N/NC(=O)c2cccc(Br)c2)NC1=O	15	-3	38*	-3
Cc1oc2c(cc(NS(=O)(=O)c3ccc(F)cc3)c3ccccc32)c1C(=O)O	13	5.8*	3	-3
O=C(CC(=O)Nc1ccccn1)Nc1ccccn1	1	-2	3	-3
O=C(NNC(=O)c1csc(N2CCOCC2)n1)c1ccc(=O)[nH]c1	nt	nt	-1	nt
O=C(NCc1cccnc1)c1cc(S(=O)(=O)N2CCCC2)c(Cl)cc1Cl	nt	-3	-5	-3
CCn1c(SCC(=O)Nc2ccc3c(c2)c2ccccc2n3CC)nnc1-c1ccco1	65*	1	63*	1
O=C(Nc1cccc2cccc(NC(=O)c3ccco3)c12)c1ccco1	48*	-2	9	1
O=C(OCC(=O)N1CCN(C(=O)c2ccco2)CC1)c1cc(-c2ccc(F)cc2)nc2ccccc12	2	-3	1	-5
CCSc1nc2sc3c(c2c(=O)[nH]1)CC(C)(CC)OC3 (stereo not drawn)	-6	-1	-9	0
CSc1cccc(-n2cc(-c3ccc4c(c3)OCO4)[nH]c2=O)c1	9	2	39*	-1
COc1cccc(/C=C/C(=O)Nc2ccc3c(c2)OCCO3)c1OC	0	-3	-4	-3
COc1ccc(N=C2C(=Nc3ccc(OC)cc3)N(c3ccc(OC)cc3)C(=S)N2C)cc1	-3	0	7	-1
COC(=O)c1c(C(=O)OC)c2cc(C)ccn2c1Cl	-12	-4	-7	8.1*
COc1ccc(-c2cc(=O)oc3cc(O)ccc23)cc1	-4	-1	-4	8.6*
COc1ccc(C(=O)NCCS(=O)(=O)N(C)Cc2ccccc2)cc1	-1	nt	-1	nt
O=C(NCCCn1ccnc1)C(=O)NCC1OCCN1S(=O)(=O)c1ccccc1 (stereo not drawn)	-1	13*	1	5
CC(=O)Oc1ccc2c3c(c(=O)oc2c1)CCCC3	3	-5	1	4
Cc1ccc(S(=O)(=O)Oc2ccc(/C=C3\C(=N)N4N=C(S(C)(=O)=O)SC4=NC3=O)cc2)cc1	26	-3	34*	0
COc1ccccc1C1NC(=O)NC(C)=C1C(=O)Nc1cccc(C)c1C (stereo not drawn)	1	5.0*	3	0
CC(=O)c1c2c3c(c(Br)ccc3n(C)c1=O)C(=O)c1ccccc1-2	17	6.7*	3	31*
CC(=O)c1cccc(N(C(=O)CNC(=O)c2ccco2)C(C(=O)NCC2CCCO2)c2ccccc2)c1 (stereo not drawn)	1	-2	-4	-2
SMILES	HCV core dimer	IMP-1 inh	NadD block	VIM-2 inh
O=C(CCN1C(=O)/C(=C/c2ccccc2Cl)SC1=S)NC1C=CS(=O)(=O)C1 (stereo not drawn)	8	-1	37*	2
CC1(C)C(/C=C/C=C/C=C/C=C2\N(CCCCS(=O)(=O)O)c3ccc4ccccc4c3C2(C)C)=[N+](CCCCS(=O)(=O)[O-])c2ccc3ccccc3c21	69*	nt	67*	nt
c1ccc2c(c1)ncn2Cc1nnc2sc(-c3ccc4c(c3)OCO4)nn12	9	-2	0	9.6*
Cc1cccn2c(=O)c3cc(C(=O)NC4CCCCC4)c(=N)n(Cc4ccc(F)cc4)c3nc12	9	-2	14	1
Nn1c(C2CCC2)nc2ccccc2c1=O	11	-5	-4	0
O=C(O)C(c1ccccc1)N1C(=O)/C(=C\c2ccc(-c3ccccc3Cl)o2)SC1=S (stereo not drawn)	16	9.4*	22	0
Cc1cc(C)nc(NC2=NCCN2C(=S)Nc2c(C)cccc2C)n1	5	-3	-1	-3
COc1cc(OC)cc(N2C(=O)CC(N3CCC(C(=O)N4CCCCC4)CC3)C2=O)c1 (stereo not drawn)	nt	1	3	1
O=C(COc1ccc2c3c(c(=O)oc2c1)CCC3)N1CCCC1	-2	-3	2	9.8*
CC(C)CN(C(=O)CSc1nc2ccccc2c(=O)n1C)C1CCS(=O)(=O)C1 (stereo not drawn)	nt	nt	2	nt
O=C1C=C(NNC(=O)c2ccncc2)CC(c2ccccc2)C1 (stereo not drawn)	-3	5.9*	-6	1
CN(c1ccccc1)S(=O)(=O)c1ccc(Cl)c(C(=O)Nc2nc3ccccc3[nH]2)c1	21	-2	11	0
O=C(Nc1cccc(Cl)c1)c1cccc(N2C(=O)C3CC=CCC3C2=O)c1 (stereo not drawn)	-3	18*	-8	1
O=C1c2c(O)cccc2Cc2cccc(O)c21	59*	nt	2	nt
C#CCSc1nsc(SCC#C)c1C#N	63*	-1	6	0
COc1ccc(-c2nc(C)sc2CC(=O)O)cc1OC	-7	0	0	-1
C/C=C/C=C/C(=O)N1CC2(CC(c3cccc(NC(=O)/C=C/C)c3)=NO2)C[C@@H]1C(N)=O (stereo partly drawn)	47*	nt	11	nt
Cc1ccc(C(=O)Nc2nnc(CC(=O)N/N=C/c3ccncc3)s2)cc1	37	-5	15	-4
NC(=O)c1ccc(NC(=O)COc2ccc(-n3cnnn3)cc2)cc1	nt	nt	0	nt
O=C(N/N=C/c1cc(Br)cc(Br)c1O)c1cccc(N2CCCC2=O)c1	-2	-2	33*	-3
CSc1nnc2c(n1)OC(C)N(C(=O)c1ccccc1)c1ccccc1-2 (stereo not drawn)	-6	-5	-3	-2
C=CCNC(=S)NNc1nc2c(c(=O)[nH]1)C1(CCCC1)Cc1ccccc1-2	18	-1	10	-1
Cc1c(OCC(=O)N[C@@H](Cc2ccccc2)C(=O)O)ccc2c3c(c(=O)oc12)CCC3	1	1	2	12*
CC(=O)N(c1ccccc1)C1SC(=O)N(c2ccccc2)C1=O (stereo not drawn)	5	6.5*	1	3
C/C(=N\NC(=O)c1cc2ccccc2cc1O)c1cc2ccccc2o1	10	-4	49*	-2
SMILES	HCV core dimer	IMP-1 inh	NadD block	VIM-2 inh
O=C(NC1CC1)c1ccc2c(c1)C1C3CCC(C3)C1C(c1ccccc1)N2 (stereo not drawn)	1	-4	6	-2
O=C(Nc1ccc(F)cc1F)c1ccc(-n2cccn2)c([N+](=O)[O-])c1	1	-2	-5	-1
CC(=O)OCC1=C(C(=O)O)N2C(=O)C(NC(=O)CCn3nc(C(F)(F)F)c(Br)c3C3CC3)C2SC1 (stereo not drawn)	1	-1	8	0
CC(C)(C)C(=O)Nc1nnc(SCC(=O)NCc2ccco2)s1	-3	-2	0	8.6*
OCCN1CCN(c2nc(-c3ccccc3)c3cc(Br)ccc3n2)CC1	-7	-1	-4	8.0*
CCOc1ccc(OCCCN(C)C)cc1	-1	-2	6	-5
Cc1cc(C)cc(N(C(=O)CNC(=O)c2ccco2)C(C(=O)NC2CCCCC2)c2ccncc2)c1 (stereo not drawn)	7	-2	-6	-1
O=C(O)C1Cc2ccccc2CN1C(=O)CSc1nnc2ccccn12 (stereo not drawn)	-6	-2	-1	1
CCOC(=O)N1CCN(S(=O)(=O)c2ccc(C(=O)NNc3nc4cc(C)cc(C)c4s3)cc2)CC1	-3	-5	39*	-4

Assay outcomes deposited in PubChem by several laboratories.
